In ChEMBL document CHEMBL3390837, “Bridged tetrahydroisoquinolines as selective NADPH oxidase 2 (Nox2) inhibitors” (Medchemcomm, 2013):

Assays:
NADPH oxidase 5 = molecular target: T1, NADPH oxidase 5 (Homo sapiens, UniProt Q96PH1); assay: Inhibition of full length human NOX5 transfected in HEK cells assessed as inhibition of ionomycin-stimulated ROS generation by chemiluminescence assay; assay type: cell-based, HEK293
T1 sequence (Q96PH1 whole entry): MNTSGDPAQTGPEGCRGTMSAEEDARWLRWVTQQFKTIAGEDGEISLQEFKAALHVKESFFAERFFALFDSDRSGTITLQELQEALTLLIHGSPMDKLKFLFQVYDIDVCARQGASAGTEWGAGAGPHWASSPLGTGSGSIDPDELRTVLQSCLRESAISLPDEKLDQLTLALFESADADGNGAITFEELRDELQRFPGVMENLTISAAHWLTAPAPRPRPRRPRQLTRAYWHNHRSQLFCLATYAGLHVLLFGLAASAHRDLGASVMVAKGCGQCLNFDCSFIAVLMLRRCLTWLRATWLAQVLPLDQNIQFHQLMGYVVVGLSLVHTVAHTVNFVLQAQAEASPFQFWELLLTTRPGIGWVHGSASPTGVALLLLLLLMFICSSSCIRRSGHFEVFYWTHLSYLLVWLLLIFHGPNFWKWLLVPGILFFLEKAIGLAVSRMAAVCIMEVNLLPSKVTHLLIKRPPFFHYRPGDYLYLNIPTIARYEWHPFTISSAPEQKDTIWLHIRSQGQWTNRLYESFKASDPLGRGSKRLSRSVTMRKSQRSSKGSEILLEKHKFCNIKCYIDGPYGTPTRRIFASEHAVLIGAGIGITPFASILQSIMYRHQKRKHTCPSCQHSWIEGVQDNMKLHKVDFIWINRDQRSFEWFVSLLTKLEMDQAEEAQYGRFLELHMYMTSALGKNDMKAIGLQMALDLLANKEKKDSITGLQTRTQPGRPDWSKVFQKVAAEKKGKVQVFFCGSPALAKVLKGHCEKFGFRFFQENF
Method in brief: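 HEK-Nox5 cells at 5 × 10⁴ cells/well in OPTIMEM, 10 min at 37 °C in PBS with L-012, then stimulated with 1 µM PMA/0.1 µM ionomycin; luminescence over time; SOD 150 U/mL used to confirm superoxide specificity. IC50 by three-parameter fit, Hill slope 1, top/bottom fixed 100/0.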

NADPH oxidase 1 = molecular target: T2, NADPH oxidase 1 (Homo sapiens, UniProt Q9Y5S8); assay: Inhibition of full length human NOX1 transfected in COS 22 cells assessed as inhibition of constitutive ROS generation by chemiluminescence assay
T2 sequence (Q9Y5S8 whole entry): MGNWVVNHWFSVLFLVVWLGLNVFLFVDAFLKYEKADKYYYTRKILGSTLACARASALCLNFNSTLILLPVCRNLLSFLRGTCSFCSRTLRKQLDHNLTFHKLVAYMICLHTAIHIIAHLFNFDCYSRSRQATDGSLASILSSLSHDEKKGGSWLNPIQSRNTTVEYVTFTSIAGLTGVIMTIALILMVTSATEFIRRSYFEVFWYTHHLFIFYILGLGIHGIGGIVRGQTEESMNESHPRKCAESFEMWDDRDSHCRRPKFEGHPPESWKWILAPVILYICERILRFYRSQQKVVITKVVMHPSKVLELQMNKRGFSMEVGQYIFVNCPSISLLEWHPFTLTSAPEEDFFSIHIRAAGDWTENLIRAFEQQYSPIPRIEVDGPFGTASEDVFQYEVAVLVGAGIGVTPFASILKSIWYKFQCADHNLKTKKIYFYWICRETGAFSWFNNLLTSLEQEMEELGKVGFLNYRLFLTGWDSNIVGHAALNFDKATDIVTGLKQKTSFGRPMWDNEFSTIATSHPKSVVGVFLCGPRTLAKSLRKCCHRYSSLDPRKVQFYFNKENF

NADPH oxidase 2 [1] = molecular target: T3, NADPH oxidase 2 (Homo sapiens, UniProt P04839); assay: Inhibition of full length human NOX2 transfected in COS 22 cells assessed as inhibition of Phorbol 12-myristate 13-acetate-stimulated ROS generation by measuring H2O2 production by fluorescence assay in presence of superoxide dismutase; assay type: cell-based
T3 sequence (P04839 whole entry): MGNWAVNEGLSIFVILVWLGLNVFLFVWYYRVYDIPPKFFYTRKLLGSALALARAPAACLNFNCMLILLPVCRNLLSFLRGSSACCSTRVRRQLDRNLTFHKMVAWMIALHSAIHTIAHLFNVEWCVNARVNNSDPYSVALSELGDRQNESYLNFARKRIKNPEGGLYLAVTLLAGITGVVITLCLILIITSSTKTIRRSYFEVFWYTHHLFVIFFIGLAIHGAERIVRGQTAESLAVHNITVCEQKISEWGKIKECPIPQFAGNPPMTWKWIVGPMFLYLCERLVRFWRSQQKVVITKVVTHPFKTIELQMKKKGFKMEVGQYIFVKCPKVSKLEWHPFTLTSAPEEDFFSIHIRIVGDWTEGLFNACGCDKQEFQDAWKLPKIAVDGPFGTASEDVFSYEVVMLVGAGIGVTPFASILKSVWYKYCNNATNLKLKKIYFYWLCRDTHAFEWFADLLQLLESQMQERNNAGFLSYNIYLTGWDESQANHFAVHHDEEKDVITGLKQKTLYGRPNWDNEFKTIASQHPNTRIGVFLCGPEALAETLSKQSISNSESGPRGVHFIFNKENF
Method in brief: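 Intact COS-Nox2 cells in Hepes pH 7.4 buffer with 0.1 mM Amplex Red, 0.32 U/ml HRP and 150 U/mL SOD, drug 15 min at 37 °C; started with 5 µM PMA; fluorescence monitored 1 h at 37 °C; rate as RFU/min minus unstimulated cells; % of vehicle control.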

[2] = molecular target: Xanthine dehydrogenase/oxidase (Bos taurus, UniProt P80457); assay: Inhibition of bovine milk xanthine oxidase assessed as hypoxanthine-stimulated ROS generation by measuring H2O2 production at 25 to 50 uM by fluorescence assay; settings: cattle
NADPH oxidase 2 [3] = molecular target: T3, NADPH oxidase 2; assay: Inhibition of full length human NOX2 transfected in COS 22 cells assessed as inhibition of Phorbol 12-myristate 13-acetate-stimulated ROS generation by chemiluminescence assay; assay type: cell-based
Method in brief: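 COS-Nox2 (COS-7 stably expressing human p22phox, Nox2, p47phox, p67phox) plated in OPTIMEM at 2.5 x 10³ cells/well; 10 min at 37 °C in PBS with L-012, then stimulated with 5 µM PMA; luminescence followed over time; superoxide specificity checked with SOD 150 U/mL. IC50 by three-parameter non-linear fit, Hill slope 1, top/bottom fixed 100/0.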

NADPH oxidase 4 = molecular target: T4, NADPH oxidase 4 (Homo sapiens, UniProt Q9NPH5); assay: Inhibition of full length human NOX4 transfected in COS 22 cells assessed as inhibition of ROS generation by measuring H2O2 production by fluorescence assay
T4 sequence (Q9NPH5 whole entry): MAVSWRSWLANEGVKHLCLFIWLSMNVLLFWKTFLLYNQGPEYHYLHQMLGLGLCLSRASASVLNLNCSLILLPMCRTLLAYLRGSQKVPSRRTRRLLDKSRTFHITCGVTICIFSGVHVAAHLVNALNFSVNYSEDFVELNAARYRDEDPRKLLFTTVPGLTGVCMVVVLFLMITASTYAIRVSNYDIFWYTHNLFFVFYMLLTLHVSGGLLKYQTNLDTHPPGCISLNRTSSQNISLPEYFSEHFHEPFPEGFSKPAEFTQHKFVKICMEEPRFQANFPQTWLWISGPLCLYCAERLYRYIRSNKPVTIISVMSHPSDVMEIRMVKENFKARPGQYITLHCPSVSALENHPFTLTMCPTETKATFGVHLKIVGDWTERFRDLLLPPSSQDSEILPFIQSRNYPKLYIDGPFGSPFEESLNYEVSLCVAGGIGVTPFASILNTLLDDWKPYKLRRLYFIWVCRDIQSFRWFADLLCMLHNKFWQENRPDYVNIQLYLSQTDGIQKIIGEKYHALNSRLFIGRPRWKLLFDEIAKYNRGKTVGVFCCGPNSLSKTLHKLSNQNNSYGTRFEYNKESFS

Chain of Xanthine dehydrogenase/oxidase (P80457 whole entry): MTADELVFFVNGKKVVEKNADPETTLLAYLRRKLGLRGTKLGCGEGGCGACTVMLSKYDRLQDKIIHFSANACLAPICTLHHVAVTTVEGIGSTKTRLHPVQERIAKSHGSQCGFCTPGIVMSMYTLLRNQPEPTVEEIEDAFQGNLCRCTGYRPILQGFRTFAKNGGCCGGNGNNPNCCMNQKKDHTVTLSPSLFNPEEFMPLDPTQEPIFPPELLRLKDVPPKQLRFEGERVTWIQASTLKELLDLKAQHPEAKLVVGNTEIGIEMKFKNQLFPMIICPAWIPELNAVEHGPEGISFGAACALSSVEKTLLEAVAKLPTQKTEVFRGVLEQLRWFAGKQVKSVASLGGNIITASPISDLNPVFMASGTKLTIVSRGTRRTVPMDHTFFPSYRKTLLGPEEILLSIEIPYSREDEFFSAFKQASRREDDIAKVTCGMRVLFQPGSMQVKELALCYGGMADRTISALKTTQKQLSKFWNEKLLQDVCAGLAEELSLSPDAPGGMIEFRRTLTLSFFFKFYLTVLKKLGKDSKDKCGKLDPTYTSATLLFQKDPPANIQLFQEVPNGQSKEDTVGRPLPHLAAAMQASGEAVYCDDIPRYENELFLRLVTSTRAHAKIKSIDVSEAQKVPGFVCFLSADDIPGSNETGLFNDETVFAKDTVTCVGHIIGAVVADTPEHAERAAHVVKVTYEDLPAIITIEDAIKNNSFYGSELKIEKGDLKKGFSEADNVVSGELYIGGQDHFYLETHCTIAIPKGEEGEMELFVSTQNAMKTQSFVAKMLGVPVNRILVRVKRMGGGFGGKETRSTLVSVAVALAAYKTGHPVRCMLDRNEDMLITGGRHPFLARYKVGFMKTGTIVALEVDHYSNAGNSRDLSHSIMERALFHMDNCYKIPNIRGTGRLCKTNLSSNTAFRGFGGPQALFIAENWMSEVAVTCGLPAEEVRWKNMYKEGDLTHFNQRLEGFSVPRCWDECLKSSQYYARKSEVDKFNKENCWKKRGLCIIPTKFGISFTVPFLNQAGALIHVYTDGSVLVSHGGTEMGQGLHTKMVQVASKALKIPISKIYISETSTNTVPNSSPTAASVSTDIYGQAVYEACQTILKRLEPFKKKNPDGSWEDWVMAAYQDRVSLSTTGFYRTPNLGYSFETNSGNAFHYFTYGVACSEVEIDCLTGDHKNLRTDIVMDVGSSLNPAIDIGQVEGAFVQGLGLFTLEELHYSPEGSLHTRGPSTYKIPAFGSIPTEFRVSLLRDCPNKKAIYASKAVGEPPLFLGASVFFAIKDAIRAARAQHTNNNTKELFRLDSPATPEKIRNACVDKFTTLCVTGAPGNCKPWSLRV

Compound	IC50 (NADPH oxidase 5) [µM]	IC50 (NADPH oxidase 1; read-out: IC50) [µM]	IC50 (NADPH oxidase 2 [1]; read-out: IC50) [µM]	inhibition (INH) [2]	IC50 (NADPH oxidase 2 [3]; read-out: IC50) [µM]	IC50 (NADPH oxidase 4; cos 22)	IC50 (NADPH oxidase 4; read-out: IC50) [µM]	IC50 (NADPH oxidase 2 [1]; cos 22)	IC50 (NADPH oxidase 2 [3]; cos 22)	IC50 (NADPH oxidase 1; cos 22)
C=C(C)C[C@H]1[C@H]2c3c(Br)cccc3[C@H](CC2(C)C)N1Cc1ccnc2ccccc12 (racemic)	> 100	> 100	> 100	Not Active	> 100	Not Active	–	–	–	–
C=C(C)C[C@H]1[C@H]2c3c(Br)cccc3[C@H](CC2(C)C)N1Cc1c[nH]c2ccccc12 (racemic)	> 100	> 100	> 100	Not Active	> 100	Not Active	–	–	–	–
C=C(C)C[C@H]1[C@H]2c3c(Br)cccc3[C@H](CC2(C)C)N1Cc1ccc2c(c1)OCO2 (racemic)	> 100	> 100	40	Not Active	88	–	> 100	–	–	–
C=C(C)C[C@H]1[C@H]2c3c(Br)cccc3[C@H](CC2(C)C)N1Cc1cc(C)on1 (racemic)	31	> 100	12	Not Active	48	–	> 100	–	–	–
C=C(C)C[C@H]1[C@H]2c3c(Br)cccc3[C@H](CC2(C)C)N1Cc1cccc(F)c1 (racemic)	79	> 100	51	Not Active	68	–	> 100	–	–	–
C=C(C)C[C@H]1[C@H]2c3c(Br)cccc3[C@H](CC2(C)C)N1CCCCC (racemic)	> 100	> 100	20	Not Active	20	–	> 100	–	–	–
C=C(C)C[C@H]1[C@H]2c3c(Br)cccc3[C@H](CC2(C)C)N1Cc1cccs1 (racemic)	> 100	> 100	32	Not Active	38	Not Active	–	–	–	–
C=C(C)C[C@@H]1N[C@H]2CC(C)(C)[C@@H]1c1c(-c3ccc(Cl)c(Cl)c3)cccc12 (racemic)	14	> 100	64	Not Active	9	–	> 100	–	–	–
C=C(C)C[C@@H]1N[C@H]2CC(C)(C)[C@@H]1c1c(-c3cccnc3)cccc12 (racemic)	–	–	–	Not Active	–	–	–	Not Active	Not Active	–
C=C(C)C[C@H]1[C@H]2c3c(-c4ccc(Cl)c(Cl)c4)cccc3[C@H](CC2(C)C)N1Cc1ccc2c(c1)OCO2 (racemic)	> 100	> 100	> 100	Not Active	> 100	Not Active	–	–	–	–
C=C(C)C[C@H]1[C@H]2c3c(-c4ccc(Cl)c(Cl)c4)cccc3[C@H](CC2(C)C)N1CCCCC (racemic)	> 100	> 100	79	Not Active	> 100	–	> 100	–	–	–
C=C(C)C[C@H]1[C@H]2c3c(Br)cccc3[C@H](CC2(C)C)N1S(C)(=O)=O (racemic)	> 100	–	27	Not Active	> 100	–	> 100	–	–	Not Active
C=C(C)C[C@H]1[C@H]2c3c(Br)cccc3[C@H](CC2(C)C)N1S(=O)(=O)c1ccc(F)cc1 (racemic)	> 100	> 100	> 100	Not Active	> 100	Not Active	–	–	–	–
[Cl-].c1ccc2c(c1)[I+]c1ccccc1-2 [DIPHENYLENEIODONIUM CHLORIDE]	–	–	–	Not Active	–	–	–	–	–	–
